# The list is not random: actives were taken first. Their share in the collection is about 4.2%.
# Mot1-301 SUMO: SUMOylation pathway inhibition by Mot1-301 growth rescue; S. cerevisiae Mot1-301 growth rescue, ATP luminescence, 38.5C; percent above DMSO median, 100 means doubled; 320,000 compounds, 1% hits; growth rescue, % at 18.8 µM;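 active = every valid replicate shows activation above 250% relative to neutral control wells; inactive = the rest, any valid replicate at or below 250%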;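 note: OY570 slx delta 5 strain wells were the positive control but not used for scaling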
# hERG protect: hERG (human) protection from proarrhythmic block; CHO-hERG, FluxOR thallium flux, dofetilide IC70 present; 310,000 compounds, 0.51% hits; AID 1511; Q12809; activation (rescue from dofetilide block), less the hit threshold, % at 10 µM;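 active = activation above the mean of controls blocked by dofetilide plus 5 SD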;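 note: thallium influx through hERG after potassium depolarization seen as dye fluorescence rise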
# KCNQ1 act: potentiates or activates the human KCNQ1 potassium channel; P51787; CHO-K1 KCNQ1, thallium flux FluxOR fluorescence; stronger effect = higher value; B-score at 10 µM; 310,000 compounds, 0.35% hits; AID 2648;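 active = fluorescence ratio B-score, a plate-corrected score, at least three library SD, with initial intensity B-score within 5 SD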
#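 System: CHO-K1 cells stably expressing KCNQ1 / Medium: assay buffer for compound exposure, DMSO matched across wells / Reagent: thallium- and potassium-containing depolarizing buffer / Compound: one concentration, matched DMSO / Incubation: 20 min compound pretreatment at room temperature / Measured by: kinetic FluxOR fluorescence, 10 s baseline plus 110 s post-stimulus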
# KCNQ1 block: blocks the human KCNQ1 potassium channel; B-score at 10 µM; CHO-K1 KCNQ1, FluxOR thallium flux fluorescence; stronger effect = higher value; 310,000 compounds, 1.3% hits; P51787;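 active = compounds whose thallium flux B-score, printed positive for inhibition, exceeds three library SD while starting fluorescence stays within three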;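 note: channel opened by potassium depolarization with thallium stimulus after 20 min compound exposure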
# KCC2 mod: KCC2 (human) Cl- transport modulation | B-score of Tl+ flux slope (higher = more flux/activation; lower = inhibition) at 10 µM | KCC2 cells, thallium flux FluoZin-2 fluorescence | 190,000 compounds, 2.2% hits;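 active = thallium flux slope and its plate-corrected score both differing from the plate sample mean at a set confidence after two filtering rounds, in either direction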;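 note: slope of fluorescence scaled to starting intensity during 10 to 20 s after thallium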
# Target sequence (Q9H2X9 whole entry, looked up): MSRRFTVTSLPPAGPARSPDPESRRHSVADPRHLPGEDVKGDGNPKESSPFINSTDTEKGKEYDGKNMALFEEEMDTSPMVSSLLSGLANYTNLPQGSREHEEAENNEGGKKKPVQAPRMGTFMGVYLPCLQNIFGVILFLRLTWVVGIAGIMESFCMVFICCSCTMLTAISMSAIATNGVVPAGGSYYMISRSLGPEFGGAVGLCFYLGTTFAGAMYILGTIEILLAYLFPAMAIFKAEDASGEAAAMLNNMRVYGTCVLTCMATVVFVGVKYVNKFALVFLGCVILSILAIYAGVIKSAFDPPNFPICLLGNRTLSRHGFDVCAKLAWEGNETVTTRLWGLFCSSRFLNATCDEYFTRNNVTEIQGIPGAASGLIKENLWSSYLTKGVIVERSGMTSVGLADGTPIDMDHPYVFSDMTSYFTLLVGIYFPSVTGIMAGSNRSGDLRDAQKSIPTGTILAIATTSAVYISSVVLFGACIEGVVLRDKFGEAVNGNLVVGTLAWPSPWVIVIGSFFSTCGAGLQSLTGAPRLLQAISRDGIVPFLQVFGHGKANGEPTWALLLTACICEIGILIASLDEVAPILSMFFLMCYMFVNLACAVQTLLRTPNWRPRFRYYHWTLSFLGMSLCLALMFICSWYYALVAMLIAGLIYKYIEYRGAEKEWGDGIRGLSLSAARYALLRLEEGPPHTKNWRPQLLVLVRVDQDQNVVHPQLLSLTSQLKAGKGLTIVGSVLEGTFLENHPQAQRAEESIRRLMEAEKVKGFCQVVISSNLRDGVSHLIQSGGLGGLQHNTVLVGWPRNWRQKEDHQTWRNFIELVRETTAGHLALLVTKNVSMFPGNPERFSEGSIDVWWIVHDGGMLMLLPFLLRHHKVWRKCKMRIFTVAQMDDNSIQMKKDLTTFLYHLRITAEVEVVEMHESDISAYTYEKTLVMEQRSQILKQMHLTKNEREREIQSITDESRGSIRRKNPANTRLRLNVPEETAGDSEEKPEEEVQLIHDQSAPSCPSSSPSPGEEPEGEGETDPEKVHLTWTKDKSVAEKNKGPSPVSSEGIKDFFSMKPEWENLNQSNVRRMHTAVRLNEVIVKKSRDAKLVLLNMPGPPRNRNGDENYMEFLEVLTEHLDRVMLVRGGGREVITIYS
# AI-2 QS mod: modulators of Vibrio harveyi AI-2 quorum sensing system. Vibrio harveyi JMH597 AI-2 luminescence/OD600 ratio, 9 h; stronger effect = lower value; strain lacks LuxN and CqsS sensors; 0 = neutral-control median. activity change, % at 7.5 µM. 300,000 compounds, 0.4% hits; in the data active = activity change below about -75%, passing the limit was not always enough; inconclusive = no clear call, values can overlap the other calls;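 note: luminescence divided by OD600 gain over 9 h not by final OD600 alone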
# KCC2 sec1: KCC2 (human) modulation, secondary assay | HEK293-KCC2, thallium flux, FluoZin2 fluorescence; stronger effect = higher value | shares compounds with KCC2 mod | AID 1713 | 3,700 compounds, 15% hits | normalised thallium flux (F/F0 slope) at 10 µM;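 active = thallium flux slope above the same plate's solvent-only control mean plus 3 SD; inconclusive = the two replicate wells disagree; inactive = no significant difference from solvent-only control wells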
# KCC2 bumet counter: thallium flux despite bumetanide block in KCC2 cells, secondary assay 3; shares compounds with KCC2 mod; HEK293-KCC2 + bumetanide/ouabain, thallium flux FluoZin2; stronger effect = higher value; normalized thallium flux at 10 µM; 3,700 compounds, 49% hits; AID 1714;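 active = thallium entry rate above the same plate's blocked-transporter control wells by more than 3 SD; inconclusive = the two repeat wells disagree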;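 note: raw slope of fluorescence over initial fluorescence between 10 and 20 s after thallium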
# KCC2 secondary2: confirmation of human KCC2 transport modulators. shares compounds with KCC2 mod. HEK293-KCC2, thallium flux FluoZin2 fluorescence; actives lie on both sides; F/F0 rise rate, 10–20 s post-thallium. normalized thallium flux at 10 µM. 3,700 compounds, 23% hits. AID 1715;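 active = thallium flux slope more than 3 SD above or below the plate's solvent-only control mean, mostly below; inconclusive = the two repeat wells disagreed; inactive = no significant shift from solvent-only controls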;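 note: raw slope with 0.1% DMSO as baseline and bumetanide as block control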
# HEK293 Tl flux: acts in parental HEK cells, KCC2 counter-screen. shares compounds with KCC2 mod. thallium flux rate (normalised fluorescence) at 10 µM. HEK293 parental cells, thallium flux FluoZin2, ouabain; baseline-ratio fluorescence slope, 10–20 s after thallium. AID 1716. 3,700 compounds, 46% hits;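 active = thallium flux rate significantly above the same plate's solvent-only control wells, beyond their mean plus 3 SD; inconclusive = the two replicate wells gave conflicting results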
# KCC2 retest ouab: confirmation of human KCC2 modulators with ouabain; raw Tl+ flux slope (below DMSO = inhibition, above = activation) at 10 µM; shares compounds with KCC2 mod; HEK293-KCC2, thallium flux FluoZin2 fluorescence; bidirectional: low = inhibitor, high = activator; 3,700 compounds, 48% hits; AID 1717;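 active = thallium flux slope beyond 3 SD from same-plate DMSO control mean in most replicates, usually higher, sometimes lower; inconclusive = repeat tests gave conflicting results; inactive = no significant difference from controls in most replicates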;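 note: slope of initial-normalized fluorescence between seconds 10 and 20 after thallium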
# HEK counter2: acts in parental HEK cells, second KCC2 counter-screen | shares compounds with KCC2 mod | HEK293 parental, thallium flux FluoZin-2 fluorescence slope | thallium flux slope at 10 µM | 3,700 compounds, 33% hits;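 active = thallium flux slope above the same plate's solvent-control mean plus 3 SD in both duplicate wells; inconclusive = duplicate wells that disagreed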;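 note: run without ouabain in cells lacking the KCC2 cotransporter; slope of fluorescence scaled to its starting value between 10 and 20 s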
# The depositor's hits bear a star; i = inactive; ? = inconclusive; . = not tested or not shown.
SMILES,Mot1-301 SUMO,hERG protect,KCNQ1 act,KCNQ1 block,KCC2 mod,AI-2 QS mod,KCC2 sec1,KCC2 bumet counter,KCC2 secondary2,HEK293 Tl flux,KCC2 retest ouab,HEK counter2
CC(=O)Nc1ccc(NC(=S)NC(=O)c2cc3ccccc3o2)cc1,25,-6,i,i,0.1,7,.,.,.,.,.,.
Cc1onc(-c2ccccc2Cl)c1C(=O)NC(=S)Nc1ccc(C(C)(C)C)cc1,307,-4,i,i,6.9*,21,0.0073,0.012*,0.031,0.013*,0.022,0.013*
N#CCCCSc1ncccc1-c1nc2ccccc2[nH]1,-7,-9,i,i,0.44,9,0.0079,0.0061,0.027,0.0066,0.02,0.0086
CCn1nc(CC(=O)Nc2ccc(-n3cnnn3)c(OC)c2)c2ccccc2c1=O,-2,-15,i,i,-1.8,11,.,.,.,.,.,.
CCC1CN(C(=O)N2CCC(C(=O)NCc3ccco3)CC2)c2cc(C)ccc2O1 (configuration not stated),8,-21,i,i,.,7,.,.,.,.,.,.
COCCNC(=O)CN(c1cc(C(F)(F)F)ccc1Cl)S(C)(=O)=O,-7,2,i,i,-4*,10,0.0085,?,0.028,?,0.019,0.011
O=C(Cc1ccc(Cl)cc1)NCC(=O)N1CCCC1,5,-3,i,i,0.21,5,.,.,.,.,.,.
CCOC(=O)N1CCN(CC(O)COc2ccc3c(c2)CCC3)CC1 (configuration not stated),10,-4,i,i,.,7,.,.,.,.,.,.
O=C(c1ccc(Cl)cc1)N1CCN(S(=O)(=O)/C=C/c2ccccc2)CC1,-2,.,.,.,.,.,.,.,.,.,.,.
CCN(CC)CCCNC(=O)c1cn(CCOC)c(=O)c2c1c1ccccc1n2C,17,-6,i,i,.,7,0.0094,?,0.034,0.0075,0.021,0.011
Cc1ccc(N(CC(=O)Nc2cccc(Cl)c2C)S(C)(=O)=O)cc1,11,-2,i,i,.,0,.,.,.,.,.,.
COc1ccc(N(CC(=O)NC2CCCC2)C(=O)CCC(=O)Nc2nc(C)cs2)cc1OC,1,-8,i,i,.,.,.,.,.,.,.,.
O=S(=O)(NCc1csc(-c2cccs2)n1)c1ccc(Cl)cc1,134,-12,i,i,-5.1*,16,?,?,0.019*,0.005*,0.01*,?
C/C(=N\NC(=S)NCc1ccccc1)c1cccs1,-2,-2,i,i,16*,13,0.0077,0.041*,0.049*,0.04*,0.042*,0.04*
CC(C)OC(=O)c1cc2c(ccn2C)n1CC(=O)N1CCC(Cc2ccccc2)CC1,-3,-10,i,i,-5.7*,14,0.0064,0.0042,0.024*,?,0.014*,0.0099
O=C(/C=C\c1ccccc1OC(=O)c1ccccc1F)c1cc2ccccc2o1,-18,-3,i,i,-0.023,19,.,.,.,.,.,.
O=C(NC(=S)Nc1ccc2oc(=O)ccc2c1)c1cc2ccccc2o1,7,-1,i,i,35*,9,0.016*,0.049*,0.034,0.037*,?,0.017*
CC(=O)NC(=S)Nc1sc2c(c1C(N)=O)CCC(C)C2 (configuration not stated),411,-5,i,i,.,3,.,.,.,.,.,.
O=C(COC(=O)c1cc(S(=O)(=O)N2CCOCC2)ccc1O)NCC1CCCO1 (configuration not stated),-15,-4,i,i,.,11,0.011,0.0075,0.033,0.008,0.023,0.011
CCS(=O)(=O)n1nc(-c2ccccc2)nc1SC,12,-4,i,i,0.62,8,.,.,.,.,.,.
O=C1CCN(S(=O)(=O)c2ccccc2)N1,155,-11,i,i,-5.6*,-3,0.009,0.0068,0.029,0.0074,0.066,0.0098
CC(=O)NCCC(=O)NCC1(N(C)Cc2ccccc2)Cc2ccccc2C1,-6,-3,i,i,.,4,.,.,.,.,.,.
COc1ccc(OCC(=O)NC(=S)N2CCCc3ccccc32)cc1,90,2,i,i,24*,17,0.021*,0.037*,0.034,0.021*,0.029*,0.021*
O=C(NCCN1CCC(Cc2ccccc2)CC1)C1CCCN(S(=O)(=O)c2cnc[nH]2)C1 (configuration not stated),-6,0,i,i,-4*,13,0.0059,0.0049,0.029,0.0074,0.019,0.0093
CC(=O)C1=C(C)NC(SCC(=O)c2ccccc2)=C(C#N)C1CC(C)C (configuration not stated),15,-12,i,i,-2.9,16,.,.,.,.,.,.
SMILES,Mot1-301 SUMO,hERG protect,KCNQ1 act,KCNQ1 block,KCC2 mod,AI-2 QS mod,KCC2 sec1,KCC2 bumet counter,KCC2 secondary2,HEK293 Tl flux,KCC2 retest ouab,HEK counter2
S=c1[nH]c(-c2ccccc2)cn1/N=C/c1ccc(Br)cc1,1,1,i,i,54*,29,0.011*,0.04*,0.032,0.017*,0.048*,0.011*
O=C(/C=C/Nc1nccs1)C(F)(F)Cl,8,-3,i,i,8.9*,8,?,0.017*,0.038*,0.016*,?,0.015*
Clc1ccc(CSc2nnnn2-c2ccc3c(c2)OCO3)c(Cl)c1,-9,-8,i,i,-1.6,16,.,.,.,.,.,.
S=C(Nc1ccccc1)Nc1nc2ccccc2n1CCOc1ccc(Br)cc1,11,-5,i,i,3.4*,31,0.0099,0.032*,0.031,0.01*,0.023,?
O=C(COc1ccc([N+](=O)[O-])cc1)NNC(=S)NC(=O)c1ccc(Br)cc1,-15,-6,i,7*,6*,-127*,?,0.029*,0.03,0.018*,0.027*,?
CCn1cc(Br)c(C(=O)Nc2ccc(F)c(Cl)c2)n1,3,-16,i,i,-1.1,38,.,.,.,.,.,.
